Activity calls are given as the source filed them. The rule behind the calls is not given here.
Tests used:
A549 = assay: Growth inhibition of human A549 cells after 96 hrs by sulforhodamine B assay; type: functional, cell-based; details: A549, 96 h
How it was run: (§1)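 SRB assay with 96 h exposure to a range of concentrations and a DMSO control. Cells were TCA-fixed, SRB-stained and read at 530 nm to give IC50. Cells were kept at 37 °C, 5% CO₂. All other lines were grown in RPMI1640 with 10% FBS, pyruvate, HEPES and P/S.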

CAKI-1 = assay: Growth inhibition of human Caki1 cells after 96 hrs by sulforhodamine B assay; type: functional, cell-based; details: CAKI-1, 96 h; how it was run: as §1
HCT-116 [1] = assay: Growth inhibition of human HCT116 cells after 96 hrs by sulforhodamine B assay; type: functional, cell-based; details: HCT-116, 96 h; how it was run: as §1
PANC-1 = assay: Growth inhibition of human PANC1 cells after 96 hrs by sulforhodamine B assay; type: functional, cell-based; details: PANC-1, 96 h; how it was run: as §1
[2] = Growth inhibition of human UMRC2 cells after 96 hrs by sulforhodamine B assay; type: functional, cell-based; details: UMRC2, 96 h; how it was run: as §1
MKN-45 = assay: Growth inhibition of human MKN45 cells after 96 hrs by sulforhodamine B assay; type: functional, cell-based; details: MKN-45, 96 h; how it was run: as §1
OVCAR-3 = assay: Growth inhibition of human OVCAR-3 cells after 96 hrs by sulforhodamine B assay; type: functional, cell-based; details: OVCAR-3, 96 h; how it was run: as §1
MDA-MB-231 [3] = assay: Growth inhibition of human MDA-MB-231 cells after 96 hrs by sulforhodamine B assay; type: functional, cell-based; details: MDA-MB-231, 96 h; how it was run: as §1
HeLa = assay: Growth inhibition of human HeLa cells after 96 hrs by sulforhodamine B assay; type: functional, cell-based; how it was run: as §1
SK-MEL-28 = assay: Growth inhibition of human SK-MEL-28 cells after 96 hrs by sulforhodamine B assay; type: functional, cell-based; details: SK-MEL-28, 96 h; how it was run: as §1
U-251 = assay: Growth inhibition of human U251 cells after 96 hrs by sulforhodamine B assay; type: functional, cell-based; details: U-251, 96 h; how it was run: as §1
HT-29 = assay: Growth inhibition of human HT-29 cells after 96 hrs by sulforhodamine B assay; type: functional, cell-based; details: HT-29, 96 h; how it was run: as §1
HepG2 = assay: Growth inhibition of human HepG2 cells after 96 hrs by sulforhodamine B assay; type: functional, cell-based; details: HepG2, 96 h; how it was run: as §1
PC-3 = assay: Growth inhibition of human PC3 cells after 96 hrs by sulforhodamine B assay; type: functional, cell-based; details: PC-3, 96 h; how it was run: as §1
MDA-MB-231 [4] = assay: Growth inhibition of human MDA-MB-231 cells at 5 nM after 96 hrs by sulforhodamine B assay relative to control; type: functional; details: MDA-MB-231, 96 h
MDA-MB-231 [5] = assay: Growth inhibition of human MDA-MB-231 cells at 10 nM after 96 hrs by sulforhodamine B assay relative to control; type: functional; details: MDA-MB-231, 96 h
MDA-MB-231 [6] = assay: Growth inhibition of human MDA-MB-231 cells at 5 uM after 96 hrs by sulforhodamine B assay relative to control; type: functional; details: MDA-MB-231, 96 h
How it was run: (§2)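 MDA-MB-231 cells in DMEM with 10% FBS, 10 mM HEPES, P/S and 2 mM L-glutamine at 37 °C, 5% CO2, were treated in 96-well plates for 96 h, either alone or with a 20 nM co-treatment. They were then TCA-fixed, SRB-stained and read at 530 nm. Results are % growth inhibition versus untreated cells, with 0.5% DMSO as vehicle control, from triplicates in at least two experiments.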

MDA-MB-231 [7] = assay: Growth inhibition of human MDA-MB-231 cells at 3 uM after 96 hrs by sulforhodamine B assay relative to control; type: functional; details: MDA-MB-231, 96 h; how it was run: as §2
MDA-MB-231 [8] = assay: Growth inhibition of human MDA-MB-231 cells at 0.1 uM after 96 hrs by sulforhodamine B assay relative to control; type: functional; details: MDA-MB-231, 96 h
MDA-MB-231 [9] = assay: Growth inhibition of human MDA-MB-231 cells at 0.2 uM after 96 hrs by sulforhodamine B assay relative to control; type: functional; details: MDA-MB-231, 96 h
HCT-116 [10] = assay: Resistant index, ratio of IC50 for human HCT15 cells to IC50 for human HCT116 cells; type: functional
HCT-15 = assay: Growth inhibition of human HCT15 cells after 96 hrs by sulforhodamine B assay; type: functional, cell-based; details: HCT-15, 96 h
How it was run: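 SRB assay with 96 h exposure to a range of concentrations and a DMSO control. Cells were TCA-fixed, SRB-stained and read at 530 nm to give IC50. Cells were kept at 37 °C, 5% CO₂. MDA-MB-231, HCT116, Caki-1, UMRC2 and PANC-1 were grown in DMEM with 10% FBS, HEPES, P/S and glutamine. All other lines were grown in RPMI1640 with 10% FBS, pyruvate, HEPES and P/S.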

MDA-MB-231 [11] = assay: Growth inhibition of human MDA-MB-231 cells at 20 nM after 96 hrs by sulforhodamine B assay relative to control; type: functional; details: MDA-MB-231, 96 h
MDA-MB-231 [12] = assay: Cell cycle arrest in human MDA-MB-231 cells assessed as accumulation at G2/M phase at 0.02 to 0.2 uM after 3 to 12 hrs using propidium iodide staining; type: functional, cell-based
MDA-MB-231 [13] = assay: Induction of apoptosis in human MDA-MB-231 cells assessed as decrease of Bcl-2 protein level at 70 nM after 24 to 72 hrs by Western blotting; type: functional, cell-based
How it was run: (§3)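 MDA-MB-231 cells were exposed to 70 nM for 24, 48 or 72 h alongside untreated controls. After a PBS wash, cells were lysed in 25 mM Tris-HCl pH 7.5, 300 mM NaCl, 1% Triton X-100 with protease inhibitors. Protein was quantified by BCA, run on SDS-PAGE and transferred to nitrocellulose. Blots were probed for p21WAF1, Bcl-2 and Bad, with β-actin as the loading control.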

MDA-MB-231 [14] = assay: Induction of apoptosis in human MDA-MB-231 cells assessed as increase of p21 WAF1 protein level at 70 nM after 24 to 72 hrs by Western blotting; type: functional, cell-based; how it was run: as §3
MDA-MB-231 [15] = assay: Induction of apoptosis in human MDA-MB-231 cells assessed as DNA fragmentation; type: functional, cell-based
MDA-MB-231 [16] = assay: Induction of apoptosis in human MDA-MB-231 cells assessed as PARP fragmentation; type: functional, cell-based

Compound: COc1cc(OC)cc(N2CCN(C(=O)Nc3nc4cc(Cl)ccc4nc3OC)CC2)c1
- IC50 (A549): 73 nM
- IC50 (CAKI-1): 53 nM
- IC50 (HCT-116 [1]): 68 nM
- IC50 (PANC-1): 98 nM
- IC50 [2]: 65 nM
- IC50 (MKN-45): 64 nM
- IC50 (OVCAR-3): 42 nM
- IC50 (MDA-MB-231 [3]): 50 nM
- IC50 (HeLa): 73 nM
- IC50 (SK-MEL-28): 110 nM
- IC50 (U-251): 56 nM
- IC50 (HT-29): 79 nM
- IC50 (HepG2): 63 nM
- IC50 (PC-3): 76 nM

Compound: COc1cccc2c1C(=O)c1c(O)c3c(c(O)c1C2=O)C[C@@](O)(C(=O)CO)C[C@@H]3O[C@H]1C[C@H](N)[C@H](O)[C@H](C)O1 [DOXORUBICIN]
- inhibition at 0.005 µM (MDA-MB-231 [4]): 4.2%
- inhibition at 0.01 µM (MDA-MB-231 [5]): 59.2%

Compound: COc1cc(OC)cc(N2CCN(C(=O)Nc3nc4cc(C)ccc4nc3OC)CC2)c1
- IC50 (A549): 55 nM
- IC50 (CAKI-1): 29 nM
- IC50 (HCT-116 [1]): 47 nM
- IC50 (PANC-1): 70 nM
- IC50 [2]: 39 nM
- IC50 (MKN-45): 40 nM
- IC50 (OVCAR-3): 23 nM
- IC50 (MDA-MB-231 [3]): 32 nM
- IC50 (HeLa): 51 nM
- IC50 (SK-MEL-28): 47 nM
- IC50 (U-251): 31 nM
- IC50 (HT-29): 48 nM
- IC50 (HepG2): 45 nM
- IC50 (PC-3): 63 nM

Compound: O=c1[nH]cc(F)c(=O)[nH]1 [FLUOROURACIL]
- inhibition at 5 µM (MDA-MB-231 [6]): 41.6%
- inhibition at 3 µM (MDA-MB-231 [7]): 3.3%

Compound: COc1cc(OC)cc(N2CCN(C(=O)Nc3nc4c(C)cccc4nc3OC)CC2)c1
- IC50 (A549): 56 nM
- IC50 (CAKI-1): 32 nM
- IC50 (HCT-116 [1]): 50 nM
- IC50 (PANC-1): 54 nM
- IC50 [2]: 30 nM
- IC50 (MKN-45): 57 nM
- IC50 (OVCAR-3): 39 nM
- IC50 (MDA-MB-231 [3]): 60 nM
- IC50 (HeLa): 62 nM
- IC50 (SK-MEL-28): 64 nM
- IC50 (U-251): 54 nM
- IC50 (HT-29): 55 nM
- IC50 (HepG2): 63 nM
- IC50 (PC-3): 57 nM

Compound: Nc1ccn([C@@H]2O[C@H](CO)[C@@H](O)C2(F)F)c(=O)n1 [GEMCITABINE]
- inhibition at 0.1 µM (MDA-MB-231 [8]): 1%
- inhibition at 0.2 µM (MDA-MB-231 [9]): 17.7%

Compound: CC(=O)O[C@H]1C(=O)[C@@]2(C)[C@H]([C@H](OC(=O)c3ccccc3)[C@]3(O)C[C@H](OC(=O)[C@H](O)[C@@H](NC(=O)c4ccccc4)c4ccccc4)C(C)=C1C3(C)C)[C@]1(OC(C)=O)CO[C@@H]1C[C@@H]2O [PACLITAXEL]
- Ratio IC50 (HCT-116 [10]): 70
- IC50 (HCT-116 [1]): 2 nM
- IC50 (HCT-15): 140 nM

Compound: COc1cc(OC)cc(N2CCN(C(=O)Nc3nc4c(OC)cccc4nc3OC)CC2)c1
- IC50 (A549): 64 nM
- IC50 (CAKI-1): 33 nM
- IC50 (HCT-116 [1]): 60 nM
- IC50 (PANC-1): 42 nM
- IC50 [2]: 29 nM
- IC50 (MKN-45): 52 nM
- IC50 (OVCAR-3): 44 nM
- IC50 (MDA-MB-231 [3]): 56 nM
- IC50 (HeLa): 63 nM
- IC50 (SK-MEL-28): 68 nM
- IC50 (U-251): 58 nM
- IC50 (HT-29): 74 nM
- IC50 (HepG2): 57 nM
- IC50 (PC-3): 57 nM

Compound: COc1cc(OC)cc(N2CCN(C(=O)Nc3nc4cc(F)ccc4nc3OC)CC2)c1 [SUPINOXIN]
- IC50 (A549): 21 nM
- IC50 (CAKI-1): 11 nM
- inhibition at 0.02 µM (MDA-MB-231 [11]): 14%
- Ratio IC50 (HCT-116 [10]): 0.72
- Activity (MDA-MB-231 [12]): Active
- IC50 (HCT-116 [1]): 20 nM
- IC50 (PANC-1): 21 nM
- IC50 [2]: 13 nM
- IC50 (MKN-45): 20 nM
- Activity (MDA-MB-231 [13]): Active
- IC50 (OVCAR-3): 12 nM
- IC50 (MDA-MB-231 [3]): 12 nM
- IC50 (HeLa): 21 nM
- Activity (MDA-MB-231 [14]): Active
- IC50 (SK-MEL-28): 20 nM
- IC50 (U-251): 15 nM
- Activity (MDA-MB-231 [15]): Active
- Activity (MDA-MB-231 [16]): Active
- IC50 (HT-29): 21 nM
- IC50 (HepG2): 19 nM
- IC50 (PC-3): 21 nM
- IC50 (HCT-15): 21 nM

— ChEMBL document CHEMBL1275358, “Synthesis and anticancer activity of new 1-[(5 or 6-substituted 2-alkoxyquinoxalin-3-yl)aminocarbonyl]-4-(hetero)arylpiperazine derivatives” (Bioorg Med Chem, 2010)
